According to ChEMBL document CHEMBL4406881, “Design, synthesis and biological evaluation of benzoylacrylic acid shikonin ester derivatives as irreversible dual inhibitors of tubulin and EGFR” (Bioorg Med Chem, 2019):

Experiments:
[1] = target: Tubulin (Homo sapiens) (UniProt P68371+Q9H4B7+P0DPH7+P68366+Q13509+Q71U36+P04350+Q3ZCM7+P07437+P68363+Q9BQE3+Q6PEY2+Q13885+Q9BVA1+Q9BUF5); assay: Inhibition of microtubule polymerization in human A549 cells assessed as polymerized tubulin expression at 1 uM after 24 hrs by immuno blot analysis; format: cell-based
[2] = test system: A549; assay: Induction of apoptosis in human A549 cells assessed as high mitochondrial membrane potential after 20 mins by JC-1 staining-based flow cytometric analysis (reference value: 90.6%); format: functional
[3] = test system: A549; assay: Induction of apoptosis in human A549 cells assessed as low mitochondrial membrane potential after 20 mins by JC-1 staining-based flow cytometric analysis (reference value: 6.3%); format: functional
[4] = test system: A549; assay: Antiproliferative activity against human A549 cells assessed as reduction in cell viability after 24 hrs by MTT assay; format: functional, cell-based; settings: A549, 24 h
[5] = test system: MCF7; assay: Antiproliferative activity against human MCF7 cells assessed as reduction in cell viability after 24 hrs by MTT assay; format: functional, cell-based; settings: MCF7, 24 h
Procedure, shortened: (§1)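 MTT colorimetric assay. Cells in log phase in medium with 10% FBS were seeded at 10⁴ cells/well and left overnight at 37 °C, 5% CO₂ to reattach. Compounds were added at 0.1, 1, 10 and 100 μM in 10% FBS for 24 h. IC50 reported as mean ± SD of three independent experiments.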

[6] = Cytotoxicity against human LO2 cells assessed as reduction in cell viability after 24 hrs by MTT assay; format: cell-based, L02; procedure, shortened: as §1
[7] = test system: NCI-H1975; assay: Antiproliferative activity against human NCI-H1975 cells assessed as reduction in cell viability after 24 hrs by MTT assay; format: functional, cell-based; settings: NCI-H1975, 24 h; procedure, shortened: as §1
[8] = Toxicity in ip dosed Balb/c mouse xenografted with human A549 cells assessed as reduction in body weight at 2 mg/kg, ip administered once every two days for 32 days and measured for every 2 days; format: organism-based; settings: in vivo
Procedure, shortened: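 Female BALB/c nude mice (5-6 weeks) received 6×10^6 A549 cells s.c. in the flank. After two weeks (tumours ~90 mm³) they were split into 5 groups (n = 8). Dosing was 2 or 4 mg/kg, dissolved in DMSO, i.p. once every two days for 16 doses; DMSO vehicle served as control. Body weight and tumour volume (L×S²/2) were recorded every two days; mice were killed at day 32.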

[9] = test system: HeLa; assay: Antiproliferative activity against human HeLa cells assessed as reduction in cell viability after 24 hrs by MTT assay; format: functional, cell-based; procedure, shortened: as §1
[10] = test system: NCI-H460; assay: Antiproliferative activity against human H460 cells assessed as reduction in cell viability after 24 hrs by MTT assay; format: functional, cell-based; settings: NCI-H460, 24 h; procedure, shortened: as §1
[11] = target: T1, Epidermal growth factor receptor (Homo sapiens, UniProt P00533); assay: Inhibition of C-terminal His-tagged N-terminal GST-tagged human EGFR (668 to 1210 residues) expressed in baculovirus infected Sf9 cells after 30 mins in presence of gamma-[32p-ATP] binding assay
T1 sequence (P00533 whole entry, the tested form may be a part): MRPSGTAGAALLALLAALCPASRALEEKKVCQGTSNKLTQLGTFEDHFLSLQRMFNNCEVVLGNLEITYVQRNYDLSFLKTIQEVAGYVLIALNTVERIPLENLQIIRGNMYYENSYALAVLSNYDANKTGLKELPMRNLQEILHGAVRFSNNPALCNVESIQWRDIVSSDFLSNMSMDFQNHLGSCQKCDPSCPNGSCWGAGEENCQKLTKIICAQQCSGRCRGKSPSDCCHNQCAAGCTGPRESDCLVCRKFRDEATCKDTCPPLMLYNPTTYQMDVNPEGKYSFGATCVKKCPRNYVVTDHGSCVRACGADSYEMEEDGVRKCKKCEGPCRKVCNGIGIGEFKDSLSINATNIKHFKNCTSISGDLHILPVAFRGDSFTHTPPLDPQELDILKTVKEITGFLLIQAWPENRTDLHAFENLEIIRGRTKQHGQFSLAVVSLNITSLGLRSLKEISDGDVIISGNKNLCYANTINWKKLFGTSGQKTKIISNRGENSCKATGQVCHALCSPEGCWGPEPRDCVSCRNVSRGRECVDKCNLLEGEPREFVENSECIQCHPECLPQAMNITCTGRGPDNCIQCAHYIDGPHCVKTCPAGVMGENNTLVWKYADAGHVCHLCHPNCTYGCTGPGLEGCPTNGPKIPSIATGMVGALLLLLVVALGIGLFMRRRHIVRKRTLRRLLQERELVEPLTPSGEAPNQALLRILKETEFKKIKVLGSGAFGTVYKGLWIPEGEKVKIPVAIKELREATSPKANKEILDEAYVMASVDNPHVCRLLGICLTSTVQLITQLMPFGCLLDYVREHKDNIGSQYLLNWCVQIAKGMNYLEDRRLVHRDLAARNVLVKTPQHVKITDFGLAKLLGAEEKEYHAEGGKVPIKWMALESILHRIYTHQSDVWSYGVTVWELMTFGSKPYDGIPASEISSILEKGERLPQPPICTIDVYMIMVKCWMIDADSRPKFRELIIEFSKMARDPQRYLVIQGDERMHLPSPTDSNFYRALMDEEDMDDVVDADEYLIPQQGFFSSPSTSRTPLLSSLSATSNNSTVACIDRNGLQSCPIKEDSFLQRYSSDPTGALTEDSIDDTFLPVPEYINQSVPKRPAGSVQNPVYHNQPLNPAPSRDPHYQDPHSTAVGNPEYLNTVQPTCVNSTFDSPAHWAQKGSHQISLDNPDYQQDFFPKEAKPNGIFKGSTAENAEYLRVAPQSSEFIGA

[12] = target: T1, Epidermal growth factor receptor; assay: Potency index, ratio of shi-konin IC50 to compound IC50 for inhibition of C-terminal His-tagged N-terminal GST-tagged human EGFR (668 to 1210 residues) expressed in baculovirus infected Sf9 cells after 30 mins in presence of gamma-[32p-ATP] binding assay

| SMILES | fold change (FC) [1] | IC50 [4] [µM] | IC50 [5] [µM] | IC50 [7] [µM] | IC50 [9] [µM] | IC50 [10] [µM] | IC50 [11] [µM] | Ratio IC50 [12] | Activity [2] [%] | Activity [3] [%] | CC50 at 24 h [6] [µM] | Activity [8] |
| --- | --- | --- | --- | --- | --- | --- | --- | --- | --- | --- | --- | --- |
| CC(=O)O[C@H]1C(=O)[C@@]2(C)[C@H]([C@H](OC(=O)c3ccccc3)[C@]3(O)C[C@H](OC(=O)[C@H](O)[C@@H](NC(=O)c4ccccc4)c4ccccc4)C(C)=C1C3(C)C)[C@]1(OC(C)=O)CO[C@@H]1C[C@@H]2O | 0.82 |  |  |  |  |  |  |  |  |  |  |  |
| N#CC(C#N)=NNc1cccc(Cl)c1 [CARBONYL CYANIDE M-CHLOROPHENYLHYDRAZONE] |  |  |  |  |  |  |  |  | 26.5 | 67.9 |  |  |
| CC(C)=CC[C@@H](O)C1=CC(=O)c2c(O)ccc(O)c2C1=O [SHIKONIN] |  | 6.13 | 9.55 | 4.28 | 7.84 | 5.04 | 0.139 |  |  |  | 12.2 | Toxic |
| CCc1ccc(C(=O)/C=C\C(=O)O[C@H](CC=C(C)C)C2=CC(=O)c3c(O)ccc(O)c3C2=O)cc1 |  | 14.5 | 9.37 | 12.4 | 15.2 | 16.4 | 0.0508 |  |  |  | 92.4 |  |
| CC(C)=CC[C@@H](OC(=O)/C=C\C(=O)c1ccc(Cl)cc1)C1=CC(=O)c2c(O)ccc(O)c2C1=O |  | 8.52 | 9.62 | 11.8 | 11.4 | 11.7 | 0.0325 |  |  |  | > 100 |  |
| CC(C)=CC[C@@H](OC(=O)/C=C\C(=O)c1ccccc1)C1=CC(=O)c2c(O)ccc(O)c2C1=O |  | 7.51 | 19.4 | 10.3 | 17.6 | 4.59 | > 0.15 |  |  |  | > 100 |  |
| CN(C)C/C=C/C(=O)Nc1cc2c(Nc3ccc(F)c(Cl)c3)ncnc2cc1O[C@H]1CCOC1 [AFATINIB] |  |  | 7.62 | 5.55 | 6.39 | 6.14 |  |  |  |  | 25.3 |  |

More lines, main results first:

| fold change (FC) [1] | IC50 [4] [µM] | IC50 [5] [µM] | IC50 [7] [µM] | IC50 [9] [µM] | IC50 [10] [µM] | IC50 [11] [µM] | Ratio IC50 [12] | SMILES | Activity [2] [%] | Activity [3] [%] | CC50 at 24 h [6] [µM] | Activity [8] |
| --- | --- | --- | --- | --- | --- | --- | --- | --- | --- | --- | --- | --- |
|  | 13.1 | 5.28 | 10.2 | 10.2 | 13.2 | > 0.15 |  | CC(C)=CC[C@@H](OC(=O)/C=C\C(=O)c1cc(C)ccc1C)C1=CC(=O)c2c(O)ccc(O)c2C1=O |  |  | 78.1 |  |
|  | 9.12 | 14.3 | 15.7 | 10.1 | 11.3 | 0.119 |  | CC(C)=CC[C@@H](OC(=O)/C=C\C(=O)c1ccc(C)c(C)c1)C1=CC(=O)c2c(O)ccc(O)c2C1=O |  |  | 88.4 |  |
|  | 10.2 | 7.89 | 16.6 | 18.6 | 9.17 | > 0.15 |  | CC(C)=CC[C@@H](OC(=O)/C=C\C(=O)c1ccc(C)cc1C)C1=CC(=O)c2c(O)ccc(O)c2C1=O |  |  | > 100 |  |
|  | 12.6 | 6.64 | 9.56 | 15.1 | 13.6 | 0.12 |  | CC(C)=CC[C@@H](OC(=O)/C=C\C(=O)c1ccc(C)cc1F)C1=CC(=O)c2c(O)ccc(O)c2C1=O |  |  | > 100 |  |
|  | 15.4 | 14.3 | 22.5 | 17.2 | 4.21 | > 0.15 |  | CC(C)=CC[C@@H](OC(=O)/C=C\C(=O)c1ccc(C)c(Br)c1)C1=CC(=O)c2c(O)ccc(O)c2C1=O |  |  | > 100 |  |
|  | 13.2 | 18.6 | 18.3 | 9.34 | 10.3 | 0.146 |  | CC(C)=CC[C@@H](OC(=O)/C=C\C(=O)c1cc(Cl)ccc1C)C1=CC(=O)c2c(O)ccc(O)c2C1=O |  |  | 83.3 |  |
|  | 13.4 | 10.1 | 7.26 | 14.2 | 8.35 | 0.0234 | 6 | CC(C)=CC[C@@H](OC(=O)/C=C\C(=O)c1cc(F)ccc1C)C1=CC(=O)c2c(O)ccc(O)c2C1=O |  |  | 93.5 |  |
|  | 6.23 | 6.63 | 9.56 | 10.1 | 8.16 | 0.105 |  | CC(C)=CC[C@@H](OC(=O)/C=C\C(=O)c1ccc(C)cc1Cl)C1=CC(=O)c2c(O)ccc(O)c2C1=O |  |  | > 100 |  |
|  | 9.72 | 9.14 | 10.2 | 8.96 | 11.4 | 0.0452 |  | CC(C)=CC[C@@H](OC(=O)/C=C\C(=O)c1ccc(C)cc1)C1=CC(=O)c2c(O)ccc(O)c2C1=O |  |  | 64.2 |  |
|  | 9.39 | 7.68 | 7.25 | 8.27 | 10.1 | 0.107 |  | CC(C)=CC[C@@H](OC(=O)/C=C\C(=O)c1ccc(C)c(F)c1)C1=CC(=O)c2c(O)ccc(O)c2C1=O |  |  | > 100 |  |
|  | 9.19 | 9.31 | 13.3 | 8.02 | 6.51 | 0.12 |  | CC(C)=CC[C@@H](OC(=O)/C=C\C(=O)c1ccc(Br)cc1)C1=CC(=O)c2c(O)ccc(O)c2C1=O |  |  | > 100 |  |
